The values that follow come from ChEMBL document CHEMBL3232734, “Nitric oxide (NO) releasing poly ADP-ribose polymerase 1 (PARP-1) inhibitors targeted to glutathione S-transferase P1-overexpressing cancer cells” (J Med Chem, 2014).

In data set [1] the test system is Mus musculus. Put plainly: Systemic toxicity in NCr nu/nu athymic mouse xenografted with human A549 cells assessed as body weight at 92 umol/kg, iv administered two times a week for 4 weeks (reference value: 25.0 +/-0.78 gms). The settings on record: in vivo, 672 h. It counts as organism-based.
Data set [2] concerns NCI-H1703. The data set is described as follows: Induction of apoptosis in human NCI-H1703 cells assessed as cleaved caspase-7 level at 5 to 25 uM by immunoblot analysis. Format: functional, cell-based. The settings on record: 5 to […] uM. On the technique in general: A western blot detects proteins with antibodies after separation by electrophoresis.
Data set [3] deals with T1, Poly [ADP-ribose] polymerase 1 (Homo sapiens, UniProt P09874). The data set is described as follows: Inhibition of PARP-1 (unknown origin) assessed as incorporation of biotinylated poly ADP-ribose onto histone proteins by colorimetric analysis.
T1 sequence (P09874 whole entry): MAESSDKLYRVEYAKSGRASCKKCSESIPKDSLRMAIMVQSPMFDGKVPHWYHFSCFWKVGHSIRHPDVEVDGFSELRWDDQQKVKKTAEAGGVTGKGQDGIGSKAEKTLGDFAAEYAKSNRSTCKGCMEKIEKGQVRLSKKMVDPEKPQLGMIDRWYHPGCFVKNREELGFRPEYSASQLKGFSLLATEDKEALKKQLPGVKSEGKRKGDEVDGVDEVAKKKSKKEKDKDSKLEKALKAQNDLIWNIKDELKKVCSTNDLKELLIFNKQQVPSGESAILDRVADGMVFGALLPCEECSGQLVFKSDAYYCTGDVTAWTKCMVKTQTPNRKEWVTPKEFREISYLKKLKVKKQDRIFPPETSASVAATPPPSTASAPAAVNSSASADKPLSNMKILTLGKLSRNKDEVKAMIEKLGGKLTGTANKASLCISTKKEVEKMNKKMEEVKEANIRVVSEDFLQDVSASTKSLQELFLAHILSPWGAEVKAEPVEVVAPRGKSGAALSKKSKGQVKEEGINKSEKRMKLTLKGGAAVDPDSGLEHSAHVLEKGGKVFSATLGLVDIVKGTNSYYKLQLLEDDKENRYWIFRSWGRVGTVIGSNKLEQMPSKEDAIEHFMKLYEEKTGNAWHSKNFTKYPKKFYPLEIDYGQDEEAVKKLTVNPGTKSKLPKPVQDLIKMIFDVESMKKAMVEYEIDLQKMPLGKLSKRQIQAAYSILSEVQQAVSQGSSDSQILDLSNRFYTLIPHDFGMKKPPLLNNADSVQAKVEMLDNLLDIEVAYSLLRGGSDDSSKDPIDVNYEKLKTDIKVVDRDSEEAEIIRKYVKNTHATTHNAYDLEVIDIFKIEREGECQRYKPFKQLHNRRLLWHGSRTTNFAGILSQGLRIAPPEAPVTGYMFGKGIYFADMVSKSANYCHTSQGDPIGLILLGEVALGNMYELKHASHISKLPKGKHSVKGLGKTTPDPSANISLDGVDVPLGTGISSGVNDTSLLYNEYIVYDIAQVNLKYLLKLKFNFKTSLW
Data set [4] has as its system A549. Put plainly: Retention time of the compound in human A549 cells treated with 2-(2,4-dinitrophenoxy)-1-(4-(2-fluoro-5-((4-oxo-3,4-dihydrophthalazin-1-yl)methyl)benzoyl)piperazin-1-yl)diazene oxide at 10 uM by LC/MS/MS analysis. It counts as ADME, cell-based. The settings on record: a549, 10 µM. A digest of the protocol: (§1)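 A549 cells plated in flasks overnight at 37 °C, then treated with 10 μM compound for varying times. Lysed by scraping in 10 mM HCl/acetonitrile, 5% sulfosalicylic acid added, centrifuged at 12000g for 15 min, filtered. Analyzed on a C18 column, 0.2 mL/min, H2O/acetonitrile/0.1% formic acid gradient, by Q-TOF LC/MS/MS in positive mode; extracted ion chromatograms at [M+H]+.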

A short description of data set [5]: Prodrug activation assessed as GSH reactivity in aqueous phosphate buffer at pH 7.4 by UV-Visible spectrophotometer analysis. It counts as physicochemical. A digest of the protocol:
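UV–vis kinetics at 37 °C in 0.1 M phosphate buffer, pH 7.4, with 50 μM DTPA and 4 mM GSH, with or without 40 nM recombinant GSTP1 or GSTA1. Substrate (typically 10 μM) added after thermal equilibration. Ratios are k with enzyme over k with GSH alone.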

For data set [6], the target named is Glutathione S-transferase P (Homo sapiens, UniProt P09211). Put plainly: Ratio of prodrug activation in presence of GSH and recombinant GSTP1 (unknown origin) to prodrug activation in presence of GSH by UV-Visible spectrophotometry. In a few lines:
(§2)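 UV–vis kinetics at 37 °C in 0.1 M phosphate buffer, pH 7.4, with 50 μM DTPA and 4 mM GSH, with or without 40 nM recombinant GSTP1 or GSTA1. Substrate (typically 10 μM) added after thermal equilibration. Absorbance followed at 302 nm; first-order rate from an exponential fit. Ratios are k with enzyme over k with GSH alone.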

Data set [7] concerns the target T2, Glutathione S-transferase A1 (Homo sapiens, UniProt P08263).
T2 sequence (P08263 whole entry): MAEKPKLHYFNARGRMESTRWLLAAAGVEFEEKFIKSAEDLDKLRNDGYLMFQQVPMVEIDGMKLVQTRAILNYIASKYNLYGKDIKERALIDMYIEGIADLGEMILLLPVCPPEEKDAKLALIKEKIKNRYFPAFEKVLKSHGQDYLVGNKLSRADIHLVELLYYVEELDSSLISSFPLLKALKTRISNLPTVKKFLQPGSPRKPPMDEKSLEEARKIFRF
Put plainly: Ratio of prodrug activation in presence of GSH and recombinant GSTA1 (unknown origin) to prodrug activation in presence of GSH by UV-Visible spectrophotometry. A digest of the protocol: as §2

The test system of data set [8] is A549. The data set is described as follows: Anticancer activity against human A549 cells xenografted in NCr nu/nu athymic mouse assessed as reduction of tumor growth at 92 umol/kg, iv administered two times a week for 4 weeks. It counts as functional, organism-based. In a few lines:
(§3)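 A549 cells (RPMI 1640 + 10% FBS, ≤4 passages) harvested at 70–80% confluence, 5 × 10^6 cells in PBS implanted s.c.; at ~3 mm × 3 mm tumors, mice randomized into groups of 12. Tail-vein injection at 92 μmol/kg in 20 μL DMSO, twice weekly for 4 weeks; saline or DMSO controls. Tumors caliper-measured twice weekly, volume = π/2 × L × W². Tumors resected at end, frozen, extracted for metabolite analysis by LC/MS.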

Data set [9] deals with Tumour. The data set is described as follows: Drug uptake in tumor of NCr nu/nu athymic mouse xenografted with human A549 cells at 92 umol/kg, iv administered two times a week for 4 weeks. Format: ADME, organism-based, Neoplasm. The settings on record: in vivo, 672 h. In a few lines: as §3
Data set [10] has as its system Tumour. The data set is described as follows: Drug metabolism in tumor of NCr nu/nu athymic mouse xenografted with human A549 cells assessed as metabolite formation at 92 umol/kg, iv administered two times a week for 4 weeks. Format: ADME, organism-based, Neoplasm. The settings on record: in vivo, 672 h. In a few lines: as §3
Background: Xenograft models place foreign cells or tissue in a host animal.

Data set [11] addresses T1, Poly [ADP-ribose] polymerase 1. Put plainly: Inhibition of PARP-1 (unknown origin) assessed as incorporation of biotinylated poly ADP-ribose onto histone proteins measured without activation by GSH by colorimetric analysis. In a few lines: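 Colorimetric PARP assay kit measuring biotinylated poly(ADP-ribose) incorporation onto histones, run per the manufacturer's protocol. Absorbance read at 450 nm. Inhibitor tested over 0.01 nM–1 μM, prodrug given without GSH activation. At least three experiments, each at least in triplicate.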

Data set [12] in a line: In vitro antiproliferative activity against human NCI-H1568 cells assessed as inhibition of cell proliferation after 72 hrs by MTT assay. Format: functional, cell-based. To be noted: NCI-H1568, 72 h. For orientation: Formazan colour is commonly taken as a measure of viable cells.
In data set [13] the test system is NCI-H1703. Put plainly: In vitro antiproliferative activity against human NCI-H1703 cells assessed as inhibition of cell proliferation after 72 hrs by MTT assay. To be noted: NCI-H1703, 72 h. Format: functional, cell-based.
A short description of data set [14]: In vitro antiproliferative activity against human H441 cells assessed as inhibition of cell proliferation after 72 hrs by MTT assay. To be noted: NCI-H441, 72 h. Format: functional, cell-based.
Data set [15] deals with NCI-H1693. The data set is described as follows: In vitro antiproliferative activity against human NCI-H1693 cells assessed as inhibition of cell proliferation after 72 hrs by MTT assay. It counts as functional, cell-based. To be noted: NCI-H1693, 72 h.
In data set [16] the test system is NCI-H2122. The data set is described as follows: In vitro antiproliferative activity against human NCI-H2122 cells assessed as inhibition of cell proliferation after 72 hrs by MTT assay. It counts as functional, cell-based. To be noted: NCI-H2122, 72 h.
Data set [17] has as its system NCI-H322M. The data set is described as follows: In vitro antiproliferative activity against human NCI-H322M cells assessed as inhibition of cell proliferation after 72 hrs by MTT assay. It counts as functional, cell-based.
Data set [18] can be described thus: In vitro antiproliferative activity against human H23 cells assessed as inhibition of cell proliferation after 72 hrs by MTT assay. Format: functional, cell-based. The settings on record: NCI-H23, 72 h.
In data set [19] the test system is NCI-H2030. Put plainly: In vitro antiproliferative activity against human NCI-H2030 cells assessed as inhibition of cell proliferation after 72 hrs by MTT assay. Format: functional, cell-based. The settings on record: NCI-H2030, 72 h.
Data set [20] in a line: In vitro antiproliferative activity against human NCI-H1944 cells assessed as inhibition of cell proliferation after 72 hrs by MTT assay. The settings on record: NCI-H1944, 72 h. Format: functional, cell-based.
Data set [21] deals with NCI-H1792. The data set is described as follows: In vitro antiproliferative activity against human NCI-H1792 cells assessed as inhibition of cell proliferation after 72 hrs by MTT assay. Format: functional, cell-based. The settings on record: NCI-H1792, 72 h.
Data set [22] concerns A549. The data set is described as follows: In vitro antiproliferative activity against human A549 cells assessed as inhibition of cell proliferation after 72 hrs by MTT assay. The settings on record: A549, 72 h. Format: functional, cell-based.
The nature of data set [23]: In vitro antiproliferative activity against human NCI-H2023 cells assessed as inhibition of cell proliferation after 72 hrs by MTT assay. It counts as functional, cell-based. To be noted: NCI-H2023, 72 h.
A short description of data set [24]: In vitro antiproliferative activity against human H460 cells assessed as inhibition of cell proliferation after 72 hrs by MTT assay. It counts as functional, cell-based. To be noted: NCI-H460, 72 h.
The subject of data set [25] is NCI-H1703. The data set is described as follows: Increase in intracellular nitric oxide release in human NCI-H1703 cells at 10 uM after 30 mins by DAF-FM dye based luminescence spectrometer analysis. It counts as functional, cell-based.
The test system of data set [26] is NCI-H1703. Put plainly: Increase in intracellular reactive oxygen/nitrogen species in human NCI-H1703 cells at 10 uM after 60 mins by DCF-DA dye based luminescence spectrometer analysis. Format: functional, cell-based. In a few lines:
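Cells in six-well plates (6 × 10^5/well) loaded with 5 μM DCF-DA in HBSS, 30 min at 37 °C, 5% CO2, then rinsed. Fresh HBSS with compound (10 μM) or DMSO control added. After 60 min cells scraped into HBSS; DCF fluorescence read at ex 488 / em 530 nm. At least three experiments, each at least in triplicate.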

Data set [27] has as its system NCI-H1703. Put plainly: Induction of DNA strand break damage in human NCI-H1703 cells at 5 uM after 24 hrs by comet assay. Format: functional, cell-based.
Data set [28] relates to A549. Put plainly: Retention time of the compound in human A549 cells at 10 uM by LC/MS/MS analysis. Format: ADME, cell-based. The settings on record: a549, 10 µM. In a few lines:
as §1

Data set [29] has as its system NCI-H1355. The data set is described as follows: In vitro antiproliferative activity against human NCI-H1355 cells assessed as inhibition of cell proliferation after 72 hrs by MTT assay. Format: functional, cell-based. To be noted: NCI-H1355, 72 h.

Active and inactive are the calls of the source. No cut-off for these calls is given here.

Chain of Glutathione S-transferase P (P09211 whole entry): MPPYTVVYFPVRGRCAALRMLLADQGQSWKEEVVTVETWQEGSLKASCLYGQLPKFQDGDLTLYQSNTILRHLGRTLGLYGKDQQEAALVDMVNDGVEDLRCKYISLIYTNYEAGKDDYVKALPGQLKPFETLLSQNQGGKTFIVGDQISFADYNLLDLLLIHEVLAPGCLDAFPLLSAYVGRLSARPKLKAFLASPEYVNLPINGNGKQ

Consider `O=C(c1cc(Cc2n[nH]c(=O)c3ccccc23)ccc1F)N1CCN(C(=O)C2CC2)CC1` [OLAPARIB], for which, in [1], the Activity came to 25.6 g. For the same molecule, the result in data set [2] was inactive.

Consider `O=C(c1cccc(Cc2n[nH]c(=O)c3ccccc23)c1)N1CCNCC1`, for which the IC50 in data set [3] amounted to 0.0305 µM.

On to `N[C@@H](CCC(=O)N[C@@H](CSc1ccc([N+](=O)[O-])cc1[N+](=O)[O-])C(=O)NCC(=O)O)C(=O)O`, for which the Retention_time in [4] turned out to be 13.8 min.

Turning to `CNc1ccc(C(=O)Oc2cc(O/N=[N+](\[O-])N(C)C)c([N+](=O)[O-])cc2[N+](=O)[O-])cc1`, the t1/2 in data set [5] was determined as 2 min. For the same molecule, the Ratio in [6] amounted to 5.4; in data set [7], 3.7.

For the molecule `O=C(c1cc(Cc2n[nH]c(=O)c3ccccc23)ccc1F)N1CCN(/[N+]([O-])=N/Oc2ccc([N+](=O)[O-])cc2[N+](=O)[O-])CC1`, the “growth inhibition (GI)” value in [8] was “Active”. Besides, in data set [1], the Activity is on record as 27.7 g. For the same molecule, the Drug uptake entry in data set [9] is on record as “Active”. In addition, the Drug metabolism entry in data set [10] is on record as “metabolite_detected”. Moreover, the t1/2 in data set [5] stood at 11.6 min. Besides, the 50% inhibitory concentration (IC50) in data set [11] was 0.058 µM; in data set [12] it was 3 µM; in data set [13], 4.3 µM; in data set [14], 4.5 µM; in data set [15] it was 5.4 µM; in data set [16] it was 7.5 µM. The IC50 stood at 7.9 µM in [17]; 8.4 µM in [18]; 9.2 µM in data set [19]; 10.5 µM in data set [20]; 12.7 µM in [21]; 13.5 µM in data set [22]. In addition, the 50% inhibitory concentration (IC50) is 15 µM in data set [23] and 16.4 µM in data set [24]. For the same molecule, the result in data set [25], in data set [26], in [27] and in data set [2] was Active. Further, the Retention_time in data set [28] is on record as 18.2 min. For the same molecule, the Ratio in [6] stood at 10.6; in data set [7] it was 20.4.

`O=C(c1cccc(Cc2n[nH]c(=O)c3ccccc23)c1)N1CCN(/[N+]([O-])=N/Oc2ccc([N+](=O)[O-])cc2[N+](=O)[O-])CC1`: the t1/2 in data set [5] is listed as 11.2 min. Besides, the IC50 is 0.123 µM in data set [11]; 6.5 µM in [12]; 6.8 µM in data set [13]; 8.1 µM in data set [14]; 5.3 µM in [15]; 11.2 µM in [16]. Moreover, the IC50 in data set [17] was 9 µM; in data set [29] it was 11.4 µM; in data set [18], 7.5 µM; in data set [19], 13.8 µM; in [20], 14 µM; in data set [21], 14 µM. Also, the IC50 in data set [22] came out at 16.8 µM; in data set [23], 19.4 µM; in data set [24], 13.8 µM. In addition, the outcome in [25] and in [26] was Active.

In [4], `O=C(c1cc(Cc2n[nH]c(=O)c3ccccc23)ccc1F)N1CCNCC1` had a Retention_time of 11.9 min. In [3], the IC50 worked out at 0.0069 µM.

As usually defined, the IC50 is the concentration that inhibits the measured activity by half.
